Measured values pooled from the literature.
Compare with care: the assays were run in different laboratories.
HDAC8: Histone deacetylase 8 (HDAC8, Homo sapiens, UniProt Q9BY41)
BRD4 BD1: Bromodomain-containing protein 4, BD1 (BRD4, Homo sapiens, UniProt O60885)
murD: UDP-N-acetylmuramoylalanine--D-glutamate ligase (murD, Escherichia coli K-12, UniProt P14900)
BAZ1B: Tyrosine-protein kinase BAZ1B (BAZ1B, Homo sapiens, UniProt Q9UIG0)

Cc1ccc(C(=O)Nc2ccc(CN3CCN(C)CC3)c(C(F)(F)F)c2)cc1C#Cc1cnc2cccnn12  remaining activity (Mitogen-activated protein kinase kinase kinase 4 (MAP3K4, Homo sapiens, UniProt Q9Y6R4); enzyme activity; inhibitor; 23.5 nM): 95%
C[S+]([O-])c1ccc(-c2nc(-c3ccncc3)c(-c3ccc(F)cc3)[nH]2)cc1 (centres unmarked)  ΔTm (Bromodomain-containing protein 4, BD2 (BRD4, Homo sapiens, UniProt O60885); thermal stability; DSF; 10 µM): 1.67 °C
O=c1c(O)c(-c2ccc(O)cc2)oc2cc(O)cc(O)c12  inhibition (HDAC8; enzyme activity; inhibitor; 10 µM): 66.3%
CCCOc1ccc(OC)c(F)c1C(=O)c1ccc(C(=O)N[C@@H]2CNC[C@H]2NC(=O)c2ccc3[nH]ncc3c2)cc1  remaining activity (cGMP-dependent protein kinase 1 (PRKG1, Homo sapiens, UniProt Q13976); enzyme activity; inhibitor; 10 µM): -6%
NS(=O)(=O)c1ccc(Nc2nc(-c3ccc(F)cc3)c3ccccc3n2)cc1  remaining binding (BRD4 BD1; binding; competition with immobilised ligand; 1 µM): 5%
CN(C)CCN1CCN(c2nc(NCc3cccc(Cl)c3)c3cc(-c4ccc(=O)n(C)c4)ccc3n2)CC1  ΔTm (BRD4 BD1; thermal stability; DSF; 250 µM): 15 °C
O=C(Cc1ccc2c(c1)OCO2)Oc1ccccc1C=NNS(=O)(=O)c1ccc2ccccc2c1  remaining activity (murD; enzyme activity; inhibitor; absorbance; 100 µM): 49%
Oc1ccc(-c2nc(-c3ccncc3)c(-c3ccc(F)cc3)[nH]2)cc1  ΔTm (Histone acetyltransferase KAT2B (KAT2B, Homo sapiens, UniProt Q92831); thermal stability; DSF; 10 µM): -0.19 °C
N#Cc1ccc(COc2ccccc2C=NNS(=O)(=O)c2cccc([N+](=O)[O-])c2)cc1  remaining activity (murD; enzyme activity; inhibitor; absorbance; 100 µM): 74%
Cc1cc2c(cc1N1C(=O)c3cccc4c(Cl)ccc(c34)C1=O)n(C)c(=O)n2C  ΔTm (BAZ1B; thermal stability; DSF; 10 µM): -1 °C
Nc1ncnc2c1ncn2[C@@H]1O[C@H](CO)[C@@H](O)[C@H]1O  inhibition (HDAC8; enzyme activity; inhibitor; 10 µM): -15.9%
N#Cc1ccc(COc2ccccc2C=NNS(=O)(=O)Cc2ccccc2F)cc1  remaining activity (murD; enzyme activity; inhibitor; absorbance; 100 µM): 39%
Nc1ncnc2occ(-c3ccc(NC(=O)Nc4cc(C(F)(F)F)ccc4F)cc3)c12  remaining signal (Cyclin-dependent kinase 11B (CDK11B, Homo sapiens, UniProt P21127); cell-free assay; 20 µM): 0.4%
O=C(Nc1ccc(C=NNS(=O)(=O)c2ccc3ccccc3c2)cc1)c1ccccc1  remaining activity (murD; enzyme activity; inhibitor; absorbance; 100 µM): 56%
Cc1cnc(Nc2ccc(OCCN3CCCC3)cc2)nc1Nc1cccc(S(=O)(=O)NC(C)(C)C)c1  ΔTm (BAZ1B; thermal stability; DSF; 10 µM): -0.02 °C
O=C(Nc1ccc(C=NNS(=O)(=O)c2ccc3ccccc3c2)cc1)c1ccc([N+](=O)[O-])cc1  remaining activity (murD; enzyme activity; inhibitor; absorbance; 50 µM): 81%
CC(C)[C@@H]1NC(=O)[C@@H]2CCCN2C(=O)[C@H](Cc2ccccc2)NC(=O)CSC[C@@H](C(=O)N[C@@H](Cc2ccc(O)cc2)C(N)=O)NC(=O)[C@H](Cc2c[nH]c3ccccc23)NC(=O)[C@H](CCCCN)NC(=O)[C@H](Cc2ccccc2)N(C)C(=O)[C@H](Cc2ccccc2)NC1=O  ΔTm (BRD4 BD1; thermal stability; DSF; 200 µM): -0.27 °C
